Test results taken from ChEMBL document CHEMBL1142230, “Small-molecule activators of RNase L with broad-spectrum antiviral activity” (Proc Natl Acad Sci U S A, 2007).
Each block holds one compound with its values, some of them ahead of it. Calls of active or inactive are those of the source. The rule behind the calls is not given here.

Key:
[1] = biological target: T1, 2-5A-dependent ribonuclease (Homo sapiens) (UniProt Q05823); assay: Induction of dimerization of human RNaseL at 0.06 to 0.25 uM assessed by Western blotting
T1 sequence (whole entry): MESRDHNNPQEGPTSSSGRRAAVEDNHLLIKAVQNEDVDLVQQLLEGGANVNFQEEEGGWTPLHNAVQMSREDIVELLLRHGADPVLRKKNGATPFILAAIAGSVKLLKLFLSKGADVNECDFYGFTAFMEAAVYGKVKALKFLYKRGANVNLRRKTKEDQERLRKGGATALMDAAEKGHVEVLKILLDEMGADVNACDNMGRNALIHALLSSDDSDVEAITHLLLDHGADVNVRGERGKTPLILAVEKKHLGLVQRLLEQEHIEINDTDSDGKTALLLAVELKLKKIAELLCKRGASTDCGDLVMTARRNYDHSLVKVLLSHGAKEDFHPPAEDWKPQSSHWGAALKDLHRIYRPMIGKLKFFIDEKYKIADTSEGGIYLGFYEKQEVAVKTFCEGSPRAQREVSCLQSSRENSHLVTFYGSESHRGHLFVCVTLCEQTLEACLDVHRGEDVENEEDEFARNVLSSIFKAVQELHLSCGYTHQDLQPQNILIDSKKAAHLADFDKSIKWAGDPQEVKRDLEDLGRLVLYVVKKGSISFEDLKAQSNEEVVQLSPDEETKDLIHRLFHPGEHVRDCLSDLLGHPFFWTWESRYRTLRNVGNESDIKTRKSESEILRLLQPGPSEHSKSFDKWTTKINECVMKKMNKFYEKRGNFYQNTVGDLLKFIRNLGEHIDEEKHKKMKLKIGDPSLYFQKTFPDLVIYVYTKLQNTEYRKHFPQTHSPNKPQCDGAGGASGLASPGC
Method in brief: (§1)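 RNase L incubated with 2-5A or activator, with or without the cross-linker dimethyl suberimidate. Oligomeric state (monomer vs dimer) read by SDS/PAGE and Western blot probed with anti-RNase L monoclonal antibody.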

[2] = biological target: T1, 2-5A-dependent ribonuclease (Homo sapiens); assay: Activation of human recombinant RNase L assessed as cleavage of FRET RNA probe at 15 mins
Method in brief: (§2)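 Baculovirus-expressed, FPLC-purified recombinant human RNase L (25 nM) with 100 nM 36-nt 6-FAM/BHQ-1 FRET RNA probe (Km 75 nM) in cleavage buffer: 25 mM Tris·HCl pH 7.4, 100 mM KCl, 10 mM MgCl2, 50 μM ATP, 7 mM 2-mercaptoethanol. 22°C up to 2 h; fluorescence ex 485/em 535 nm. Compounds delivered from DMSO stocks; rescreened without RNase L to remove false positives.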

[3] = biological target: T1, 2-5A-dependent ribonuclease (Homo sapiens); assay: Activation of human recombinant RNase L assessed as cleavage of p32-labelled RNA molecule at 25 uM after 30 mins
[4] = biological target: T2, 2-5A-dependent ribonuclease (Homo sapiens, UniProt Q05823); assay: Activation of human recombinant Rnase L assessed as cleavage of FRET RNA probe; method in brief: as §2
T2 sequence (Q05823 whole entry): T1 sequence (whole entry)

[5] = biological target: T2, 2-5A-dependent ribonuclease; assay: Displacement of 5'-phosphorylated, 2',5'-oligoadenylate from human recombinant RNase L assessed as decrease in resonance by surface plasma resonance
Method in brief: (§3)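 Biotinylated 2-5A immobilized on streptavidin biosensor chips; 10 nM RNase L with varying activator concentrations passed over the chip. Response units recorded over time, and maximum response at equilibrium (Rmax) fitted against concentration by global fit.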

[6] = biological target: T1, 2-5A-dependent ribonuclease (Homo sapiens); assay: Activation of human recombinant RNaseL at 40 uM assessed as cleavage of FRET RNA probe; method in brief: as §2
[7] = biological target: T1, 2-5A-dependent ribonuclease (Homo sapiens); assay: Induction of dimerization of human RNaseL at 3 to 12 uM assessed by Western blotting; method in brief: as §1
[8] = system: Encephalomyocarditis virus; assay: Antiviral activity against encephalomyocarditis virus in wild type mouse fibroblasts assessed as reduction in viral growth; format: functional
Method in brief: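 SV40 T antigen-transformed wild-type mouse embryonic fibroblasts were grown in RPMI 1640 with 10% FBS and seeded at 2.5 × 10⁵ cells/well. After 1 h, cells were infected with EMCV strain K (MOI 0.5) in serum-free medium for 1 h, washed with PBS, then fed complete medium containing varied compound amounts. At 12 h, titres were measured by plaque assay on L929 cells, in triplicate.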

XMRV = assay: Antiviral activity against human retrovirus XMRV in human DU145 cells assessed as suppression of infection; format: functional, cell-based; conditions: Xenotropic MuLV-related virus; DU-145
Method in brief: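 DU145 cells infected with XMRV for 3 h in FBS-free RPMI 1640 containing 8 μg/ml polybrene, then washed. Treated in triplicate with compound in fresh complete RPMI for 2 d. Reverse transcriptase activity measured in supernatants.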

Human respirovirus 3 [9] = assay: Antiviral activity against human parainfluenza virus3 in HeLaM cells expressing RNaseL R667A mutant […]; format: functional
Method in brief: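 HeLa M cells expressing R667A RNase L cDNA were grown in DMEM with 10% FBS. They were infected with HPIV3/GFP (MOI 1.0) in serum-free medium for 90 min, washed with PBS, then given complete medium with varied compound amounts. At 24 h, virus was harvested by two freeze–thaw cycles and titred by plaque assay on CV1 cells, in triplicate.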

Human respirovirus 3 [10] = assay: Antiviral activity against human parainfluenza virus3 in HeLaS cells expressing wild type RNaseL after 24 hrs by GFP reporter assay; format: functional
Method in brief: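 HeLa S cells, with endogenous wild-type RNase L, were infected with HPIV3/GFP at MOI 1.0. After 90 min, medium was removed and cells were washed twice with PBS. Cells were then incubated in complete medium without compound or with 10, 50 or 100 μM compound. GFP fluorescence was imaged by fluorescence microscopy at 24 h post-infection.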

[11] = Cytotoxicity against mouse fibroblast assessed as reduction of cell viability upto 50 uM; format: cell-based
Method in brief: (§4)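 SV40-transformed mouse embryonic fibroblasts or HeLa S cells (10^4/well) treated with compound up to 50 μM for 24 h. MTS reagent added for 3 h at 37°C; absorbance read at 490 nm. Triplicate, with SDs.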

HeLaS = assay: Cytotoxicity against of human HeLaS cells assessed as reduction of cell viability upto 50 uM; format: functional, cell-based; method in brief: as §4
Respirovirus muris = assay: Antiviral activity against sendai virus in HeLaS cell assessed as suppression of infection; format: functional, organism-based
Method in brief: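 HeLa S cells infected with Sendai virus (Cantell), 20 HA units/ml, in serum-free medium for 90 min. Cells washed and given complete medium with compound doses. Supernatant collected at 24 h; viral genomic RNA quantified by real-time RT-PCR; triplicate.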

Human respirovirus 3 [12] = assay: Antiviral activity against human parainfluenza virus3 in HeLaM cells expressing wild type RNaseL by plaque assay
[13] = biological target: T2, 2-5A-dependent ribonuclease; assay: Binding affinity to human recombinant RNase L; method in brief: as §3

Activity [1]: Active
Activity [2]: Active
Activity [3]: Active
SMILES: Nc1ncnc2c1ncn2[C@@H]1O[C@H](COP(=O)(O)O[C@@H]2[C@H](O)[C@@H](COP(=O)(O)O[C@@H]3[C@H](O)[C@@H](COP(=O)(O)OP(=O)(O)OP(=O)(O)O)O[C@H]3n3cnc4c(N)ncnc43)O[C@H]2n2cnc3c(N)ncnc32)[C@@H](O)[C@H]1O

EC50 [4]: 49 µM
SMILES: CCOC(=O)C1=C(Nc2ccc(Cl)cc2)S/C(=C\c2cccc(O)c2)C1=O

EC50 [4]: 48 µM
SMILES: COc1ccc(Cl)cc1NC(=O)c1cc2c(C)nn(-c3ccccc3)c2s1

EC50 [4]: 79 µM
SMILES: CC(=O)c1ccc(NC(=S)NC(NC(=O)Cc2ccccc2)C(Cl)(Cl)Cl)cc1 (stereo not drawn)

EC50 [4]: 26 µM
SMILES: O=c1[nH]c(-c2ccc(O)cc2)nc2sc3c(c12)CCCC3

EC50 [4]: 49 µM
SMILES: Cc1ccc(NC2=NC(=O)/C(=C/c3cccc(O)c3)S2)c(Cl)c1

EC50 [4]: 22 µM
SMILES: O=c1[nH]c(-c2cccc([N+](=O)[O-])c2)nc2sc3c(c12)CCCC3

EC50 [4]: 99 µM
SMILES: CCCCOC(=O)c1ccc(NC(=S)NC(NC(C)=O)C(Cl)(Cl)Cl)cc1 (stereo not drawn)

SMILES: O=c1[nH]c(-c2cccc(O)c2)nc2sc3c(c12)CCCC3
Kd [5]: 12 µM
Activity [6]: Active
EC50 [4]: 22 µM
Activity [7]: Active
Activity [8]: 7
Activity (XMRV): Active
Activity (Human respirovirus 3 [9]): <2
Activity (Human respirovirus 3 [10]): 5
Activity [11]: Not Active
Activity (HeLaS): inactive
Activity (Respirovirus muris): Active
Activity [3]: Active
Activity (Human respirovirus 3 [12]): Active

SMILES: CCOC(=O)C1=C(Nc2ccccc2)S/C(=C\c2cccc(O)c2)C1=O
Kd [5]: 18 µM
Activity [6]: Active
EC50 [4]: 26 µM
Activity [1]: Active
Activity [7]: Active
Activity [8]: 7
Activity [11]: Not Active
Activity (HeLaS): inactive
Activity (Respirovirus muris): Active
Activity [3]: Active

Kd [5]: 0.00022 µM
EC50 [4]: 0.0005 µM
Kd [13]: 40 pM
SMILES: Nc1ncnc2c1ncn2[C@@H]1O[C@H](CO[P@](=O)(O)O[C@@H]2[C@H](O)[C@@H](CO[P@](=O)(O)O[C@@H]3[C@H](O)[C@@H](CO[P@](=O)(O)O[P@@](=O)(O)OP(=O)(O)O)O[C@H]3n3cnc4c(N)ncnc43)O[C@H]2n2cnc3c(N)ncnc32)[C@@H](O)[C@H]1O

EC50 [4]: 90 µM
SMILES: CCCCOC(=O)c1ccc(NC(=S)NC(NC(=O)CC)C(Cl)(Cl)Cl)cc1 (stereo not drawn)

EC50 [4]: 50 µM
SMILES: Cc1c(Cl)cccc1NC1=NC(=O)/C(=C/c2ccc([N+](=O)[O-])cc2)S1
